From PubChem
SUMO Mot1 rescue – inhibitors of SUMOylation pathway: yeast Mot1-301 growth rescue; 1% of 320,000 active; growth rescue, % at 18.8 µM; S. cerevisiae Mot1-301 growth rescue, ATP luminescence, 38.5C; percent above DMSO median, 100 means doubled;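 active = every valid replicate shows activation above 250% relative to neutral control wells; inactive = the rest, any valid replicate at or below 250%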;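 also: OY570 slx delta 5 strain wells were the positive control but not used for scaling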
APOBEC3A inh – human APOBEC3A DNA deaminase inhibition. recombinant A3A, FAM/TAMRA ssDNA deamination fluorescence. inhibition, % at 20 µM. 0.41% of 330,000 active;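 active = at least 40% inhibition at 20 µM here, with at most 30% in a related deaminase screen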;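 also: plate controls were A3A with DMSO for no effect and wells lacking A3A enzyme for full effect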
APOBEC3G inh – blocks human APOBEC3G single-stranded DNA deamination | Q9HC16 | recombinant A3G, ssDNA deamination FAM/TAMRA fluorescence | inhibition, % at 20 µM | 0.28% of 330,000 active;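 active = inhibition of at least 40% at 20 µM, with no more than 30% in the related APOBEC3A deaminase screen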;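 also: plate controls were DMSO wells with A3G for no effect and wells lacking A3G enzyme for full effect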
C2C12 statin – suppression of simvastatin myotoxicity; C2C12 myotubes + simvastatin, ATP luminescence, 48 h; scaled: DMSO 0, geranylgeraniol control 100; rescue of ATP level, % at 7.49 µM; 0.78% of 330,000 active; AID 602340;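 active = mean ATP rescue above about 67%, or every replicate alone reaching that limit, limit read from the data, passing the limit was not always enough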;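 also: myotubes were challenged with 10 µM simvastatin during compound exposure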
ARFGAP1 inhibitor – rat ARFGAP1 inhibition | AID 651572 | inhibition, % at 16.5 µM | 0.26% of 360,000 active | Q62848 | Arfgap1-stimulated ARF1 GTP hydrolysis, GDP FP detection;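 active = inhibition above a per-plate limit, mean inhibition of low control wells plus 3 SD, cut at about 25% in these data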;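 also: 0% = DMSO wells with enzyme and 100% = wells lacking Arfgap1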
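system = rat Arfgap1 catalytic domain, aa 1-136 | technique = FP, GDP Alexa 633 tracer displaced from anti-GDP antibody, 620/688 nm | compound = one concentration, 16.5 µM, DMSO 1.26% | medium = HEPES-based buffer, pH 7.5 | timing = compound-enzyme preincubation 20 min, reaction 120 min, detection 60 min, 25 °C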
ASAP1 GAP inh – blocks human ASAP1-stimulated Arf1 GTP hydrolysis; Q9ULH1; GDP FP detection; 0.19% of 360,000 active; inhibition, % at 16.5 µM; in the data active = inhibition above about 25%;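 also: 0% = vehicle with enzyme and substrate and 100% = no enzyme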
Target sequence (Q9ULH1 325-724 limits assumed): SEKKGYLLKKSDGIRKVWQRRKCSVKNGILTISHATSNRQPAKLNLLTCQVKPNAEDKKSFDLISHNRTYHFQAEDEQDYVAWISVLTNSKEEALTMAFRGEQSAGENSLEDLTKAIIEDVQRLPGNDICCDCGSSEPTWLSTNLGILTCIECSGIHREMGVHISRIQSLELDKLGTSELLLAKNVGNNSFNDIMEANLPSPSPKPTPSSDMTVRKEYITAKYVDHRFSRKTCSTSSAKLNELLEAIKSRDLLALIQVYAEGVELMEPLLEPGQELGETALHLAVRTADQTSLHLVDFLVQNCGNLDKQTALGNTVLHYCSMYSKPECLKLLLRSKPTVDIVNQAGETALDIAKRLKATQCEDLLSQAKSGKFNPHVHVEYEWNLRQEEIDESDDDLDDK
ASAP1 inh confirm – ASAP1 inhibition confirmed; shares compounds with ASAP1 GAP inh; ASAP1-stimulated Arf1 GTPase, GDP fluorescence polarization; inhibition, % at 16.5 µM; 37% of 620 active; AID 624431;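 active = mean inhibition over triplicates exceeds the hit threshold derived for the earlier primary screening run, cut at about 25% in these data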
* = called active by the depositor; x = no result given. Shown are actives, neighbours in structure and some others; about 2.1% of the full set was active somewhere.

SMILES	SUMO Mot1 rescue	APOBEC3A inh	APOBEC3G inh	C2C12 statin	ARFGAP1 inhibitor	ASAP1 GAP inh	ASAP1 inh confirm
C[C@@H]1CN([C@@H](C)CO)C(=O)Cc2cc(NC(=O)NC3CCCCC3)ccc2O[C@H]1CN(C)S(=O)(=O)c1ccccc1	x	x	x	16.7	x	x	x
COc1ccc2cc3c(N)nn(C(=O)c4ccc(Cl)c([N+](=O)[O-])c4)c3nc2c1	18.3	-4.1	14.4	x	0.4	72.7*	118.0*
CCCNC(=O)[C@H]1[C@H](CO)[C@H]2Cn3c(ccc(-c4ccccc4F)c3=O)[C@@H]1N2CC1CC1	x	x	x	2.0	x	x	x
O=C1Cc2ccccc2C(=O)N1CCc1ccccc1	10.3	1.0	-1.4	3.3	12.6	33.4*	14.8
C[C@@H](C(=O)O)[C@H]1C[C@]1(C)[C@H](NC(=O)OCc1ccccc1)c1ccccc1	-5.8	0.4	-5.6	3.8	-3.0	26.1*	-0.4
COc1cccc(S(=O)(=O)N[C@H]2CC[C@H](CC(=O)NC3CCC3)O[C@@H]2CO)c1	x	x	x	-2.7	x	x	x
C[C@@H]1CN([C@H](C)CO)C(=O)c2cc(-c3ccccc3F)cnc2O[C@@H]1CN(C)Cc1cccc(C(=O)O)c1	x	x	x	-8.5	x	x	x
COc1cccc(NC(=O)CN(C)C(=O)c2ccc(N3CCCCC3)c([N+](=O)[O-])c2)c1	16.8	-2.2	-8.3	-1.2	7.4	25.2*	4.0
C[C@H]1CN([C@@H](C)CO)C(=O)c2cccc(NC(=O)Nc3ccc4c(c3)OCO4)c2O[C@@H]1CN(C)Cc1ccc(Oc2ccccc2)cc1	x	x	x	19.9	x	x	x
CN(C)CC(=O)N[C@@H]1C=C[C@@H](CC(=O)NCc2ccc(Cl)cc2)O[C@H]1CO	x	x	x	-2.1	x	x	x
C[C@H]1CN([C@@H](C)CO)C(=O)c2cc(C#Cc3ccccc3F)cnc2O[C@H]1CN(C)C(=O)C1CCC1	x	x	x	-55.2	x	x	x
COn1c(SC2CCCCC2)nc2ccccc2c1=O	15.1	4.5	0.6	-15.5	-8.6	74.4*	-2.5
Cc1ccc(S(=O)(=O)NCC[C@@H]2CC[C@@H](NC(=O)c3cnccn3)[C@@H](CO)O2)cc1	x	x	x	-0.1	x	x	x
CCOC(=O)c1sc(NC(=O)CNCc2ccccn2)c(C(=O)OCC)c1C	461.9	1.9	0.9	x	2.1	-9.7	x
CCO[C@H]1OC(C(=O)Nc2ccccc2)=C[C@@H](c2csc3ccccc23)[C@@H]1CCCO	0.4	-2.6	-8.6	22.2	16.4	25.3*	18.8
CC1CCc2c(sc(NC(=O)c3ccco3)c2C(=O)O)C1 (centres undefined)	0.1	0.2	-3.1	-16.3	-1.9	26.9*	-2.1
C[C@@H]1CN([C@@H](C)CO)C(=O)c2cccc(NC(=O)Nc3ccc4c(c3)OCO4)c2O[C@@H]1CN(C)C	x	x	x	8.3	x	x	x
C[C@H](CO)N1C[C@H](C)[C@H](CN(C)Cc2ccncc2)OCCCC[C@H](C)Oc2ccc(NC(=O)Nc3ccc(F)cc3)cc2C1=O	x	x	x	-11.1	x	x	x
COc1cc(/C=C2/SC(N)=NC2=O)ccc1Oc1ccc([N+](=O)[O-])cc1[N+](=O)[O-]	3.1	-3.5	-5.7	x	-4.3	29.3*	49.4*
COc1ccc(S(=O)(=O)NNC(=S)NCCc2ccccc2)c(OC)c1	1.0	-2.4	-7.2	13.4	6.3	25.5*	4.4
O=C(N[C@H]1CC[C@H](CCNC(=O)C2CCOCC2)O[C@H]1CO)c1ccccn1	x	x	x	-4.1	x	x	x
Cc1ccccc1N1CCN(C(=O)CN2C(=O)c3ccccc3C2=O)CC1	7.9	2.6	5.1	11.2	-7.8	26.1*	0.5
O=C(CSc1ncnc2scc(-c3ccccc3)c12)N1CCN(Cc2ccc3c(c2)OCO3)CC1	-6.0	0.0	-4.0	-10.0	10.7	31.3*	46.1*
CCC1=NN(C(=O)C(=O)Nc2ccc(OC)cc2)C(O)(C(F)(F)F)C1 (centres undefined)	-1.8	8.5	1.3	18.6	3.3	3.3	x
Cn1c(C(=O)Nc2ccccc2)cc2sccc21	x	1.7	-1.0	15.3	14.1	30.6*	9.6
C[C@H](CO)N1C[C@H](C)[C@H](CN(C)C(=O)C2CC2)Oc2cc(C#CC3CCCC3)ccc2S1(=O)=O	x	x	x	17.5	x	x	x
O=C(CNC(=O)c1ccc(Cl)cc1Cl)NCCCn1ccnc1	-23.9	-2.3	-3.3	x	5.2	28.8*	-3.5
